Legend:
[1] = biological target: T1, Bromodomain-containing protein 4 (Homo sapiens, UniProt O60885); assay: Displacement of APC-labeled biotinylated-avidin from […]-chelated recombinant human N-terminal GST-tagged BRD4 bromodomain 1 expressed in Escherichia coli preincubated for 15 mins followed by APC-labeled biotinylated-avidin addition and measured after 1 hr under dark condition by TR-FRET assay
[2] = test system: MV4-11; assay: Antiproliferative activity against human MV4-11 cells assessed as reduction in cell viability incubated for 72 hrs by CCK-8 assay; format: functional, cell-based; details: MV4-11, 72 h
Method in brief: (§1)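 Cells grown in IMDM with 10% FBS and 1% penicillin–streptomycin at 37 °C in a CO₂ incubator and harvested in log phase. Seeded at 10,000 cells per well in 100 μL medium, cultured 12 h, then given compounds at a range of concentrations for 72 h. CCK-8 added for 1–4 h, absorbance read at 450 nm. IC₅₀ calculated from the dose-response data.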

[3] = test system: HL-60; assay: Antiproliferative activity against human HL60 cells assessed as reduction in cell viability incubated for 72 hrs by CCK-8 assay; format: functional, cell-based; details: HL-60, 72 h; method in brief: as §1
[4] = test system: MV4-11; assay: Induction of apoptosis in human MV4-11 cells assessed as necrotic cell at 0.5 uM after 12 hrs by Annexin V-FITC/propidium iodide staining-based flow cytometric analysis (reference value: 0.17 %); format: functional
[5] = test system: MV4-11; assay: Cell cycle arrest in human MV4-11 cells assessed as accumulation at G1 phase after 12 hrs by propidium iodide staining based flow cytometric analysis; format: functional
[6] = test system: MV4-11; assay: Induction of apoptosis in human MV4-11 cells assessed as late apoptotic cell at 0.5 uM after 12 hrs by Annexin V-FITC/propidium iodide staining-based flow cytometric analysis (reference value: 1.28 %); format: functional
[7] = test system: MV4-11; assay: Induction of apoptosis in human MV4-11 cells assessed as live cell at 0.5 uM after 12 hrs by Annexin V-FITC/propidium iodide staining-based flow cytometric analysis (reference value: 97.99 %); format: functional
[8] = test system: MV4-11; assay: Induction of apoptosis in human MV4-11 cells assessed as early apoptotic cell at 0.5 uM after 12 hrs by Annexin V-FITC/propidium iodide staining-based flow cytometric analysis (reference value: 0.56 %); format: functional
[9] = test system: MV4-11; assay: Induction of apoptosis in human MV4-11 cells assessed as necrotic cell at 5 uM after 12 hrs by Annexin V-FITC/propidium iodide staining-based flow cytometric analysis (reference value: 0.17 %); format: functional
[10] = test system: MV4-11; assay: Induction of apoptosis in human MV4-11 cells assessed as late apoptotic cell at 5 uM after 12 hrs by Annexin V-FITC/propidium iodide staining-based flow cytometric analysis (reference value: 1.28 %); format: functional
[11] = test system: MV4-11; assay: Induction of apoptosis in human MV4-11 cells assessed as live cell at 5 uM after 12 hrs by Annexin V-FITC/propidium iodide staining-based flow cytometric analysis (reference value: 97.99 %); format: functional
[12] = test system: MV4-11; assay: Induction of apoptosis in human MV4-11 cells assessed as early apoptotic cell at 5 uM after 12 hrs by Annexin V-FITC/propidium iodide staining-based flow cytometric analysis (reference value: 0.56 %); format: functional
[13] = test system: MV4-11; assay: Cell cycle arrest in human MV4-11 cells assessed as accumulation at G0/G1 phase at 0.5 uM after 12 hrs by propidium iodide staining based flow cytometric analysis (reference value: 43.91%); format: functional
[14] = test system: MV4-11; assay: Cell cycle arrest in human MV4-11 cells assessed as accumulation at G2/M phase at 0.5 uM after 12 hrs by propidium iodide staining based flow cytometric analysis (reference value: 18.19%); format: functional
[15] = test system: MV4-11; assay: Cell cycle arrest in human MV4-11 cells assessed as accumulation at S phase at 0.5 uM after 12 hrs by propidium iodide staining based flow cytometric analysis (reference value: 38.62%); format: functional
[16] = test system: MV4-11; assay: Cell cycle arrest in human MV4-11 cells assessed as accumulation at G0/G1 phase at 5 uM after 12 hrs by propidium iodide staining based flow cytometric analysis (reference value: 43.91%); format: functional
[17] = test system: MV4-11; assay: Cell cycle arrest in human MV4-11 cells assessed as accumulation at G2/M phase at 5 uM after 12 hrs by propidium iodide staining based flow cytometric analysis (reference value: 18.19%); format: functional
[18] = test system: MV4-11; assay: Cell cycle arrest in human MV4-11 cells assessed as accumulation at S phase at 5 uM after 12 hrs by propidium iodide staining based flow cytometric analysis (reference value: 38.62%); format: functional
[19] = test system: MV4-11; assay: Induction of apoptosis in human MV4-11 cells after 12 hrs by Annexin V-FITC/propidium iodide staining-based flow cytometric analysis; format: functional, cell-based
[20] = biological target: T1, Bromodomain-containing protein 4; assay: Inhibition of BRD4 in human MV4-11 cells assessed as reduction in c-Myc expression level after 4 hrs by Western blot analysis; format: cell-based
Method in brief: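 Log-phase MV-4-11 cells (IMDM, 10% FBS, 1% penicillin–streptomycin, 37 °C) were treated with compound for 4 h, then lysed at 4 °C and protein quantified. Lysates were run on SDS-PAGE (10% separating, 4% stacking gel) and transferred to PVDF. Membranes were blocked 2 h in 5% non-fat milk/TBST at room temperature, probed for c-Myc, and band intensity quantified from three independent experiments.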

CCOC(=O)CC1N=C(c2ccc(Cl)cc2)c2cc(OC)ccc2-c2c1sc(=O)n2C (configuration not stated)
IC50 [1]: 420 nM | IC50 [2]: 880 nM | IC50 [3]: 6.21 µM

COc1ccc2c(c1)C(c1ccc(Cl)cc1)=NC(CC(=O)Nc1ccccc1)c1sc(=O)n(C)c1-2 (configuration not stated)
IC50 [1]: 200 nM | IC50 [2]: 670 nM | IC50 [3]: 7.74 µM

COc1ccc2c(c1)C(c1ccc(Cl)cc1)=NC(CC(=O)Nc1ccc(F)cc1)c1sc(=O)n(C)c1-2 (configuration not stated)
IC50 [1]: 680 nM | IC50 [2]: 1440 nM | IC50 [3]: 12.4 µM

C#CCNC(=O)CC1N=C(c2ccc(Cl)cc2)c2cc(OC)ccc2-c2c1sc(=O)n2C (configuration not stated)
IC50 [1]: 210 nM | IC50 [2]: 700 nM | IC50 [3]: 8.46 µM

COc1ccc2c(c1)C(c1ccc(Cl)cc1)=NC(CC(=O)NC1CC1)c1sc(=O)n(C)c1-2 (configuration not stated)
IC50 [1]: 140 nM | IC50 [2]: 510 nM | IC50 [3]: 4.56 µM

CCNC(=O)CC1N=C(c2ccc(Cl)cc2)c2cc(OC)ccc2-c2c1sc(=O)n2C (configuration not stated)
IC50 [1]: 740 nM | IC50 [2]: 1780 nM | IC50 [3]: 12.8 µM

COc1ccc2c(c1)C(c1ccc(Cl)cc1)=NC(CC(=O)N1CCCC1)c1sc(=O)n(C)c1-2 (configuration not stated)
IC50 [1]: 540 nM | IC50 [2]: 1120 nM | IC50 [3]: 10.4 µM

CCCCNC(=O)CC1N=C(c2ccc(Cl)cc2)c2cc(OC)ccc2-c2c1sc(=O)n2C (configuration not stated)
IC50 [1]: 1020 nM | IC50 [2]: 3480 nM

Cc1sc2c(c1C)C(c1ccc(Cl)cc1)=N[C@@H](CC(=O)OC(C)(C)C)c1nnc(C)n1-2
Activity [4]: 0.06% | IC50 [3]: 3.46 µM | Activity [5]: Dose-dependent effect | Activity [6]: 9.14% | Activity [7]: 85.57% | Activity [8]: 5.23% | Activity [9]: 0.24% | Activity [10]: 59.31% | Activity [11]: 9.58% | Activity [12]: 30.87% | Activity [13]: 57.35% | Activity [14]: 14.56% | Activity [15]: 28.09% | Activity [16]: 83.64% | Activity [17]: 13.01% | Activity [18]: 3.35%

COc1ccc2c(c1)C(c1ccc(Cl)cc1)=NC(CC(=O)O)c1sc(=O)n(C)c1-2 (configuration not stated)
IC50 [1]: 870 nM | IC50 [2]: 2860 nM

COc1ccc2c(c1)C(c1ccc(Cl)cc1)=NC(CC(=O)N1CCCCC1)c1sc(=O)n(C)c1-2 (configuration not stated)
IC50 [1]: 430 nM | IC50 [2]: 910 nM | IC50 [3]: 8.69 µM

COc1ccc2c(c1)C(c1ccc(Cl)cc1)=NC(CC(=O)NC(C)(C)C)c1sc(=O)n(C)c1-2 (configuration not stated)
IC50 [1]: 160 nM | IC50 [2]: 640 nM | IC50 [3]: 5.41 µM

CCOC(=O)CC1OC(c2ccc(Cl)cc2)c2cc(OC)ccc2-c2c1sc(=O)n2C (configuration not stated)
IC50 [1]: 480 nM | IC50 [2]: 920 nM | IC50 [3]: 5.44 µM

COc1ccc2c(c1)C(c1ccc(Cl)cc1)=NC(CC(=O)N1CCOCC1)c1sc(=O)n(C)c1-2 (configuration not stated)
IC50 [1]: 480 nM | IC50 [2]: 940 nM | IC50 [3]: 7.62 µM

COc1ccc2c(c1)C(c1ccc(Cl)cc1)=NC(CC(=O)Nc1ccc(O)cc1)c1sc(=O)n(C)c1-2 (configuration not stated)
IC50 [1]: 510 nM | IC50 [2]: 1060 nM | IC50 [3]: 9.05 µM

CCNC(=O)C[C@@H]1N=C(c2ccc(Cl)cc2)c2cc(OC)ccc2-n2c(C)nnc21 [MOLIBRESIB]
IC50 [2]: 1230 nM

COc1ccc2c(c1)C(c1ccc(Cl)cc1)=NC(CC(=O)NC1CCCC1)c1sc(=O)n(C)c1-2 (configuration not stated)
Activity [4]: 0.35% | IC50 [1]: 110 nM | IC50 [2]: 420 nM | IC50 [3]: 5.52 µM | Activity [5]: Dose-dependent effect | Activity [19]: Dose-dependent effect | Activity [6]: 5.93% | Activity [7]: 87.61% | Activity [8]: 6.1% | Activity [9]: 0.42% | Activity [10]: 42.85% | Activity [11]: 26.76% | Activity [12]: 29.97% | Activity [13]: 50.67% | Activity [14]: 17.93% | Activity [15]: 31.2% | Activity [16]: 70.68% | Activity [17]: 14.11% | Activity [18]: 15.23% | inhibition [20]: Dose-dependent effect
